Measurements from ChEMBL document CHEMBL1806457, “Synthesis and antimicrobial evaluation of new benzofuran derivatives” (2011).
In brackets after ≈: the same amount, converted by molar mass.

Experiments:
Type in all cases: functional
[1] = tested on: Candida albicans; assay: microbe, parasite or virus in culture; conditions: ATCC 6258, 48 h
[2] = tested on: Staphylococcus aureus; assay: Antibacterial activity against 1 x 10^4 cfu/mL methicillin-resistant Staphylococcus aureus ATCC 700699 after 24 hrs by NCCLS M7-A6 microtiter broth dilution method; conditions: ATCC 700699, 24 h
Summary of the method: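 Bacteria pre-cultured in LB broth 24 h at 37 °C. Colonies suspended in sterile saline and adjusted to 0.5 McFarland (625 nm, 1–2 × 10⁸ cfu/mL), then diluted 1:10,000 in LB. Compounds from a 4 mg/mL DMSO stock were two-fold serially diluted across a 96-well plate, 200 down to 0.39 µg/mL. MIC80 was the lowest concentration preventing visible growth (>80% inhibition).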

[3] = tested on: Bacillus subtilis; assay: Antibacterial activity against 1 x 10^4 cfu/mL Bacillus subtilis ATCC 33712 after 24 hrs by NCCLS M7-A6 microtiter broth dilution method; conditions: ATCC 33712, 24 h
[4] = tested on: Escherichia coli; assay: Antibacterial activity against 1 x 10^4 cfu/mL Escherichia coli ATCC 11303 after 24 hrs by NCCLS M7-A6 microtiter broth dilution method; conditions: ATCC 11303, 24 h
[5] = tested on: Staphylococcus aureus; assay: Antibacterial activity against 1 x 10^4 cfu/mL Staphylococcus aureus ATCC 29213 after 24 hrs by NCCLS M7-A6 microtiter broth dilution method; conditions: ATCC 29213, 24 h

| Structure (SMILES) | MIC80 [1] [µg/mL] | MIC80 [2] [µg/mL] | MIC80 [3] [µg/mL] | MIC80 [4] [µg/mL] | MIC80 [5] [µg/mL] |
| --- | --- | --- | --- | --- | --- |
| Oc1ccc(/C=C/c2cc(O)cc(O)c2)cc1 [RESVERATROL] | > 200 | 25 (≈ 110 µM) | 25 (≈ 110 µM) | 25 (≈ 110 µM) | 25 (≈ 110 µM) |
| COc1ccc(-c2oc3ccc(C)cc3c2C(=O)c2cc(Cl)cc(Cl)c2)cc1 | > 200 | > 200 | > 200 | > 200 | > 200 |
| COc1ccc(-c2oc3ccc(C)cc3c2C(=O)c2cc(OC)cc(OC)c2)cc1 | > 200 | > 200 | > 200 | > 200 | > 200 |
| COc1ccc(C(=O)c2c(-c3ccc(OC)cc3)oc3ccc(C)cc23)cc1 | > 200 | > 200 | > 200 | > 200 | > 200 |
| COc1ccc(-c2oc3ccc(C)cc3c2C(=O)c2ccccc2Br)cc1 | > 200 | > 200 | 0.78 (≈ 1.85 µM) | > 200 | > 200 |
| COc1ccc(-c2oc3ccc(C)cc3c2C(=O)c2ccc(Cl)cc2)cc1 | > 200 | > 200 | > 200 | > 200 | > 200 |
| COc1ccc(-c2oc3ccc(C)cc3c2C(=O)c2ccc(O)c(C)c2)cc1 | > 200 | 0.78 (≈ 2.09 µM) | 1.56 (≈ 4.19 µM) | 0.78 (≈ 2.09 µM) | 0.78 (≈ 2.09 µM) |
| CO/N=C(\C(=O)N[C@@H]1C(=O)N2C(C(=O)O)=C(COC(C)=O)CS[C@H]12)c1csc(N)n1 [CEFOTAXIME] | – | 3.12 (≈ 6.85 µM) | 0.78 (≈ 1.71 µM) | > 200 | 3.12 (≈ 6.85 µM) |
| CC(=O)N1CCN(c2ccc(OCC3COC(Cn4ccnc4)(c4ccc(Cl)cc4Cl)O3)cc2)CC1 (centres undefined) [KETOCONAZOLE] | < 0.39 | – | – | – | – |
| COc1ccc(-c2oc3ccc(C)cc3c2C(=O)c2cc(F)c(F)cc2Br)cc1 | > 200 | > 200 | > 200 | > 200 | > 200 |
| COc1ccc(-c2oc3ccc(C)cc3c2C(=O)c2ccc(O)cc2)cc1 | > 200 | 0.78 (≈ 2.18 µM) | 0.78 (≈ 2.18 µM) | 0.78 (≈ 2.18 µM) | < 0.39 |
| COc1ccc(-c2oc3ccc(C)cc3c2C(=O)c2ccc(O)c(I)c2)cc1 | > 200 | 0.78 (≈ 1.61 µM) | 1.56 (≈ 3.22 µM) | 3.12 (≈ 6.44 µM) | 0.78 (≈ 1.61 µM) |
| COc1ccc(-c2oc3ccc(C)cc3c2C(=O)c2cccc(OC)c2OC)cc1 | > 200 | > 200 | > 200 | > 200 | > 200 |
| Clc1ccc(COC(Cn2ccnc2)c2ccc(Cl)cc2Cl)c(Cl)c1.O=[N+]([O-])O (centres undefined) [MICONAZOLE NITRATE] | < 0.39 | – | – | – | – |
| COc1ccc(-c2oc3ccc(C)cc3c2C(=O)c2cc(O)cc(OC)c2)cc1 | > 200 | 0.78 (≈ 2.01 µM) | 0.78 (≈ 2.01 µM) | 0.78 (≈ 2.01 µM) | < 0.39 |
| CC(C)(O/N=C(\C(=O)N[C@@H]1C(=O)N2C(C(=O)[O-])=C(C[n+]3ccccc3)CS[C@H]12)c1csc(N)n1)C(=O)O [CEFTAZIDIME] | – | 12.5 (≈ 22.9 µM) | 6.25 (≈ 11.4 µM) | > 200 | 0.78 (≈ 1.43 µM) |
| CC1(C)S[C@@H]2[C@H](NC(=O)Cc3ccccc3)C(=O)N2[C@H]1C(=O)[O-].[Na+] [PENICILLIN G SODIUM] | – | 3.12 | < 0.39 | 0.78 | 3.12 |
| COc1ccc(-c2oc3ccc(C)cc3c2C(=O)c2cccc(OC)c2O)cc1 | > 200 | > 200 | > 200 | > 200 | > 200 |
| COc1ccc(-c2oc3ccc(C)cc3c2C(=O)c2cc(OC)c(OC)c(OC)c2)cc1 | > 200 | > 200 | > 200 | > 200 | > 200 |
